Key:
[1] = biological target: Sodium-dependent serotonin transporter (Macaca mulatta, UniProt Q9MYX0); experiment: Displacement of [3H]citalopram from SERT in rhesus monkey caudate-putamen; format: tissue-based
Procedure, shortened: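 Caudate-putamen membranes from rhesus or cynomolgus monkey (4 mg original wet weight/mL) in 50 mM Tris·HCl pH 7.4 with 100 mM NaCl. Incubated with 1 nM [3H]citalopram and a range of test drug concentrations for 2 h at 0-4 °C. Filtered over glass fibre filters pre-soaked in 0.1% polyethyleneimine, then scintillation counted. IC50 is the mean of ≥2 independent experiments in different brains, each in triplicate.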

Transporter = Transporter (Macaca mulatta, UniProt Q7JHP9); experiment: Displacement of [3H]WIN-35428 from DAT in rhesus monkey caudate-putamen; format: tissue-based
Chain of Transporter (Q7JHP9 whole entry): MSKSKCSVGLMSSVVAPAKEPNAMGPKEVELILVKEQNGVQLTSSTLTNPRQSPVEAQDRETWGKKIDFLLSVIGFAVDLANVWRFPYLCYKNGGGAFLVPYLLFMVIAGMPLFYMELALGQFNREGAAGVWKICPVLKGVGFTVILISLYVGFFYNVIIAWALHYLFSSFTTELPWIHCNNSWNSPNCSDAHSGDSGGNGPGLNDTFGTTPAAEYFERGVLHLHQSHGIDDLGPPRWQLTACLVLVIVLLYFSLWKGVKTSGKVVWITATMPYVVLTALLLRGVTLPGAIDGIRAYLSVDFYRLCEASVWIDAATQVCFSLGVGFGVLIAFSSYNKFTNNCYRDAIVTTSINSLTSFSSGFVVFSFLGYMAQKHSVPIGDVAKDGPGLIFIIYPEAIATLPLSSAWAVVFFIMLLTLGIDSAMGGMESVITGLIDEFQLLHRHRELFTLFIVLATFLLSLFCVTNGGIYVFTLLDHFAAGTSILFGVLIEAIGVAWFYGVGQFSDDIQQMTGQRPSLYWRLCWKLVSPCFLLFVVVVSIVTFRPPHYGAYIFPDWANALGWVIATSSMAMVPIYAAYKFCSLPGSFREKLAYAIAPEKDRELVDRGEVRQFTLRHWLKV
Procedure, shortened: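 Rhesus or cynomolgus caudate-putamen membranes (4 mg original wet weight/mL) in 50 mM Tris·HCl pH 7.4, 100 mM NaCl. Incubated 2 h at 0-4 °C with 0.3 nM [3H]WIN35,428 and a range of drug concentrations. Filtered on 0.1% BSA-soaked glass fibre filters and scintillation counted. Nonspecific binding defined with 30 μM (-)-cocaine. IC50 is the mean of ≥2 experiments in different brains, each in triplicate.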

Macaca mulatta = species on record: Macaca mulatta; experiment: Selectivity for rhesus monkey DAT over rhesus monkey SERT
Procedure, shortened: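 Ratio of SERT IC50 ([3H]citalopram binding) to DAT IC50 ([3H]WIN35,428 binding), both measured in monkey caudate-putamen membranes.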

Chain of Sodium-dependent serotonin transporter (Q9MYX0 whole entry): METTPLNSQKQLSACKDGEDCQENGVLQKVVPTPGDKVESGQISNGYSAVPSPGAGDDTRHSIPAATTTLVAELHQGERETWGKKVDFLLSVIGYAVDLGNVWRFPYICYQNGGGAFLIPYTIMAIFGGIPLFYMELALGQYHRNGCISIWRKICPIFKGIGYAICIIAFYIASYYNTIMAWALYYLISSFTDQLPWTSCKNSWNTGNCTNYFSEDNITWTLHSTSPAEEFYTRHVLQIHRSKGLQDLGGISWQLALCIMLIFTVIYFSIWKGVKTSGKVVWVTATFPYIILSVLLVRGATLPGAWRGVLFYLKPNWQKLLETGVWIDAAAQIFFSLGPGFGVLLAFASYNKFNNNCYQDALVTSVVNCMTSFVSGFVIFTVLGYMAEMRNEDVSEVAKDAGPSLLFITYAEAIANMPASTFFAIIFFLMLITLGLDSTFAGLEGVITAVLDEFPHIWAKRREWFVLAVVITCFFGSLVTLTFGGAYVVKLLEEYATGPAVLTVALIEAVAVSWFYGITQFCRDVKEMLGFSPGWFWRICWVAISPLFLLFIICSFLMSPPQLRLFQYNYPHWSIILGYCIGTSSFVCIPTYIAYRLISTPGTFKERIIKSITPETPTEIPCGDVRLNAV

Row | Compound | IC50 [1] | IC50 (Transporter) | Ratio IC50 (Macaca mulatta)
1 | COC(=O)[C@@H]1C2CCC(C[C@@H]1c1ccc(Cl)c(F)c1)S2 (stereo partly specified) | 17 nM | 6 nM | 3
2 | COC(=O)C1=C(c2ccc(F)c(F)c2)CC2CCC1S2 (stereo unspecified) | > 10000 nM | 75 nM | > 133

— ChEMBL document CHEMBL1144528, “Synthesis of 8-thiabicyclo[3.2.1]octanes and their binding affinity for the dopamine and serotonin transporters” (Bioorg Med Chem, 2007)
